Measured values as given in article PMC3447108 (Bioconjugate chemistry, 2012).
Like-named read-outs stand apart in the source and are kept apart here.

Experiments:
[1] = system: RGC-5 cells; assay: NMDA / glutamate excitotoxicity model; format: cell-based, mouse; conditions: native and SS-differentiated; up to 5 mM, up to 48 hrs; data not shown
[2] = system: RGC-5 cells; assay: Staurosporine differentiation and morphology of RGC-5 cells; format: cell-based, mouse
[3] = system: RGC-5 cells; assay: Induction of apoptosis and probe activation by cytotoxic agents; format: cell-based, mouse
[4] = biological target: T1, caspase 3 (Homo sapiens, UniProt P42574); assay: Caspase 3 probe cleavage; format: biochemical; conditions: HEPES buffer pH 7.4, 10 mM DTT, 37°C, 640/680 nm
T1 sequence (P42574 29-175 limits assumed): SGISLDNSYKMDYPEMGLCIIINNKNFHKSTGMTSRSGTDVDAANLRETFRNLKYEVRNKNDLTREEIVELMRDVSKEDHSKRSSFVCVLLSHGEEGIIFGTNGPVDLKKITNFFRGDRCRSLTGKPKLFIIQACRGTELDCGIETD
T1 sequence (P42574 176-277 limits assumed): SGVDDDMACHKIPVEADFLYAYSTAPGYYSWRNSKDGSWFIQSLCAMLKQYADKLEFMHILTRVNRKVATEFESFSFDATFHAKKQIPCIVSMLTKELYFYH
In short: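 Human recombinant caspase 3 (E. coli-expressed; 50 U, 1.4 × 10−6 mg) is pre-equilibrated for 10 min at 37°C in the stated buffer with 0.1% CHAPS, 10% glycerol and 1 mM EDTA. Quenched test compound (2 µM solution) is added, and fluorescence is read continuously for 30 min at 37°C. Signals are background-subtracted and normalized to enzyme mass. Initial 0–5 min rates come from linear fits; Km and kcat come from nonlinear regression of cleavage rates.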

[5] = system: RGC-5 cells; assay: Non-target activation in healthy cells, LysoTracker co-localization; format: cell-based, mouse
[6] = system: RGC-5 cells; format: cell-based, mouse; conditions: FITC-annexin V; compared to 3 with Alexa Fluor 647-annexin V; data not shown
In short: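 RGC-5 cells are grown in phenol-free DMEM with 10% FBS at 37°C and 5% CO2. They are given 5 µM staurosporine in growth medium for 3 h, then co-incubated for 30 min with up to 10 µM quenched test compound plus FITC-annexin V. Propidium iodide (500 nM) is added for 5 min. Cells are rinsed three times in phenol-free medium and imaged by fluorescence microscopy.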

[7] = system: retinal ganglion cell apoptosis; conditions: directly applied into the vitreous humor; models of RGC degeneration; ref [6],[10]; cited from earlier work
[8] = in vivo; cited from earlier work
[9] = Figures 5–7, S9, S10 (ionomycin), Figure 6 (SS), doxorubicin data not shown

## CN[C@H](CC(=O)O)C(=O)O [NMDA]
[1]
  loss in viability: no loss in viability

## CN[C@@H]1C[C@H]2O[C@@](C)([C@@H]1OC)n1c3ccccc3c3c4c(c5c6ccccc6n2c5c31)C(=O)NC4 [SS, staurosporine]
[2]; 0.5 µM SS, 37°C, bright field microscopy
  time to differentiation morphology: ≤ 1 hour
[2]; SS, room temperature
  time to completion of morphological changes: approximately 2 hours
[2]; concentrations exceeding the value
  toxic concentration (blebbing and disruption of neurite morphology): exceeding 2 µM
[3]; [9]
  apoptosis and probe activation upon treatment: readily observed

## COc1cccc2c1C(=O)c1c(O)c3c(c(O)c1C2=O)C[C@@](O)(C(=O)CO)C[C@@H]3O[C@H]1C[C@H](N)[C@H](O)[C@H](C)O1 [doxorubicin]
[3]
  apoptosis and probe activation upon treatment: readily observed

## C[C@H](CCC(=O)O)C[C@H](C)C[C@H](C)C(=O)/C=C(\O)[C@H](C)C[C@H](C)C/C=C/[C@@H](C)[C@@H](O)[C@@H](C)[C@@H](O)C[C@@H]1CC[C@@](C)([C@H]2CC[C@@](C)([C@@H](C)O)O2)O1 [ionomycin]
[3]; [9]
  apoptosis and probe activation upon treatment: readily observed

## (kkkrkv) linked to a cleavage sequence consisting of L amino acids (KDEVDAPC) [compound 1]
[4]
  kcat/Km: 435 (FU min^−1 µM^−1)/nM
[5]; 2 hr exposure, fluorescence microscopy
  probe signal in healthy cells: no significant probe signal
[5]; SS-differentiated RGC-5 cells, 3 hrs
  Pearson’s coefficient, LysoTracker compartments and activated probe: 0.612
[5]; healthy native and SS-differentiated RGC-5 cells, 3 hrs
  punctate probe signal in LysoTracker-labeled compartments: delayed appearance of punctate signal
[5]; native RGC-5 cells, 3 hrs
  Pearson’s coefficient, LysoTracker compartments and activated probe: 0.566
[6]
  coincidence of probe activation with annexin V binding: Identical results
[7]
  detection of RGC apoptosis in vivo: detect RGC apoptosis in models of RGC degeneration in vivo
[8]
  systemic toxicity: without the systemic toxicity of the HIV-1 Tat sequence
